Experimental data from ChEMBL document CHEMBL2029252, “Pharmacophore-based small molecule CXCR4 ligands” (Bioorg Med Chem Lett, 2012).
The source made the active and inactive calls. No cut-off for these calls is given here.

Legend:
[1] = target: C-X-C chemokine receptor type 4 (Homo sapiens) (UniProt P61073); test: Displacement of [125I]-CXCL12 from CXCR4 expressed in human Jurkat cells at 10 uM relative to T140; type: cell-based
Summary of the method: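 Competition for [125I]-CXCL12 binding to Jurkat cells, test compounds at 10 µM. Percent inhibition expressed relative to that given by the reference peptide T140, set at 100%.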

[2] = test system: Human immunodeficiency virus 1; test: Antiviral activity against X4-tropic HIV1 NL4.3 infected in human MT4 cells assessed as protection from virus-induced cytopathogenicity; type: functional, organism-based; settings: Human immunodeficiency virus 1, NL4.3, MT4
Summary of the method: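 MT-4 cells infected with X4 HIV-1 strain NL4-3; readout is protection from virus-induced cytopathogenicity. EC50 = concentration giving 50% protection, mean of at least three independent experiments.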

[3] = Cytotoxicity against human MT4 cells assessed as reduction of cell viability; type: cell-based
[4] = test system: Human immunodeficiency virus 1; test: Antiviral activity against R5-tropic HIV1 NL(AD8) infected in human PM1 cells expressing CCR5 assessed as protection from virus-induced cytopathogenicity at < 100 uM; type: functional, organism-based
[5] = test system: Human immunodeficiency virus 1; test: Antiviral activity against R5-tropic HIV1 NL(AD8) infected in human PM1 cells expressing CCR5 assessed as protection from virus-induced cytopathogenicity; type: functional, organism-based; settings: Human immunodeficiency virus 1, NL(AD8)

Chain of C-X-C chemokine receptor type 4 (Homo sapiens) (P61073 whole entry): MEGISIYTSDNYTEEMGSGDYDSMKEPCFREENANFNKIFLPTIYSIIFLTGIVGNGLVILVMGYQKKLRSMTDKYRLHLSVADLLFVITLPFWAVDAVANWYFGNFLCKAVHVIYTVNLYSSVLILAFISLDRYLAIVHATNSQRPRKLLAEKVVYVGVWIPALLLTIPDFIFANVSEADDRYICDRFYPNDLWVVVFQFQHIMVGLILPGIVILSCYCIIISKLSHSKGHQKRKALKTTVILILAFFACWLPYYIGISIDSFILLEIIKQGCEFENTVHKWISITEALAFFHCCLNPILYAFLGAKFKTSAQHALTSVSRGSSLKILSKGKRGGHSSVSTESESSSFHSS

SMILES	inhibition [1]	EC50 [2]	CC50 [3]	Activity [4]	EC50 [5]
C[C@H](NC(=O)[C@H](CCCNC(=N)N)NC(=O)c1ccc(CN(CCc2ccncc2)CCc2ccc(F)cc2)cc1)c1cccc2ccccc12	51%	–	–	–	–
C[C@H](NC(=O)[C@H](CCCNC(=N)N)NC(=O)c1ccc(CN(CCc2ccncc2)C(=O)c2ccc(F)cc2)cc1)c1cccc2ccccc12	25%	> 20 µM	47 µM	–	–
C[C@@H](NC(=O)[C@H](CCCNC(=N)N)NC(=O)c1ccc(CN(Cc2ccccn2)C(=O)c2ccc(F)cc2)cc1)c1cccc2ccccc12	3%	> 20 µM	38 µM	–	–
C[C@@H](NC(=O)[C@H](CCCNC(=N)N)NC(=O)c1ccc(CN(CCc2ccncc2)Cc2ccc(F)cc2)cc1)c1cccc2ccccc12	16%	–	–	–	–
C[C@H](NC(=O)[C@H](CCCNC(=N)N)NC(=O)c1ccc(CN(CCc2ccc(F)cc2)CCc2cccnc2)cc1)c1cccc2ccccc12	35%	–	–	–	–
C[C@@H](NC(=O)[C@H](CCCNC(=N)N)NC(=O)c1ccc(CN(CCc2ccncc2)C(=O)c2ccc(F)cc2)cc1)c1cccc2ccccc12	12%	–	–	–	–
C[C@H](NC(=O)[C@H](CCCNC(=N)N)NC(=O)c1ccc(CN(CCc2cccnc2)Cc2ccc(F)cc2)cc1)c1cccc2ccccc12	60%	13 µM	65 µM	inactive	–
C[C@H](NC(=O)[C@H](CCCNC(=N)N)NC(=O)c1ccc(CN(CCc2ccncc2)Cc2ccc(F)cc2)cc1)c1cccc2ccccc12	20%	10 µM	44 µM	inactive	–
C[C@H](NC(=O)[C@H](CCCNC(=N)N)NC(=O)c1ccc(CN(Cc2ccc(F)cc2)Cc2ccccn2)cc1)c1cccc2ccccc12	30%	> 4 µM	11 µM	–	–
C[C@@H](NC(=O)[C@H](CCCNC(=N)N)NC(=O)c1ccc(CN(CCc2ccc(F)cc2)Cc2ccncc2)cc1)c1cccc2ccccc12	44%	–	–	–	–
C[C@@H](NC(=O)[C@H](CCCNC(=N)N)NC(=O)c1ccc(CN(CCc2ccccn2)Cc2ccc(F)cc2)cc1)c1cccc2ccccc12	4%	> 4 µM	23 µM	–	–
C[C@H](NC(=O)[C@H](CCCNC(=N)N)NC(=O)c1ccc(CNCc2ccccn2)cc1)c1cccc2ccccc12	100%	0.33 µM	80 µM	–	–
C[C@H](NC(=O)[C@H](CCCNC(=N)N)NC(=O)c1ccc(CN(Cc2ccncc2)Cc2ccc(F)cc2)cc1)c1cccc2ccccc12	16%	8 µM	44 µM	inactive	–
C[C@H](NC(=O)[C@H](CCCNC(=N)N)NC(=O)c1ccc(CN(Cc2ccncc2)C(=O)c2ccc(F)cc2)cc1)c1cccc2ccccc12	13%	> 20 µM	51 µM	–	–
C[C@H](NC(=O)[C@H](CCCNC(=N)N)NC(=O)c1ccc(CN(CCc2cccnc2)C(=O)c2ccc(F)cc2)cc1)c1cccc2ccccc12	32%	–	–	–	–
C[C@H](NC(=O)[C@H](CCCNC(=N)N)NC(=O)c1ccc(CN(CCc2ccc(F)cc2)CCc2ccccn2)cc1)c1cccc2ccccc12	23%	> 4 µM	13 µM	–	–
C[C@@H](NC(=O)[C@H](CCCNC(=N)N)NC(=O)c1ccc(CN(Cc2ccncc2)Cc2ccc(F)cc2)cc1)c1cccc2ccccc12	12%	> 20 µM	39 µM	–	–
C[C@H](NC(=O)[C@H](CCCNC(=N)N)NC(=O)c1ccc(CN(CCc2ccccn2)Cc2ccc(F)cc2)cc1)c1cccc2ccccc12	25%	> 20 µM	24 µM	–	–
Cc1cn([C@H]2C[C@H](N=[N+]=[N-])[C@@H](CO)O2)c(=O)[nH]c1=O [ZIDOVUDINE]	–	0.058 µM	100 µM	–	–
N=C(N)NCCC[C@@H]1NC(=O)[C@H](CCCNC(=N)N)NC(=O)[C@@H](Cc2ccc(O)cc2)NC(=O)CNC(=O)[C@H](Cc2ccc3ccccc3c2)NC1=O	100%	–	> 10 µM	–	–
C[C@@H](NC(=O)[C@H](CCCNC(=N)N)NC(=O)c1ccc(CN(CCc2ccc(F)cc2)Cc2ccccn2)cc1)c1cccc2ccccc12	15%	–	–	–	–

SMILES	inhibition [1]	EC50 [2]	CC50 [3]	Activity [4]	EC50 [5]
C[C@@H](NC(=O)[C@H](CCCNC(=N)N)NC(=O)c1ccc(CN(CCc2ccc(F)cc2)CCc2cccnc2)cc1)c1cccc2ccccc12	69%	> 11 µM	11 µM	inactive	–
COC[C@@H](c1ccc(C(F)(F)F)cc1)N1CCN(C2(C)CCN(C(=O)c3c(C)ncnc3C)CC2)C[C@@H]1C [VICRIVIROC]	–	–	–	–	0.055 µM
C[C@@H](NC(=O)[C@H](CCCNC(=N)N)NC(=O)c1ccc(CN(Cc2cccnc2)C(=O)c2ccc(F)cc2)cc1)c1cccc2ccccc12	11%	> 20 µM	45 µM	–	–
C[C@H](NC(=O)[C@H](CCCNC(=N)N)NC(=O)c1ccc(CN(Cc2ccc(F)cc2)Cc2cccnc2)cc1)c1cccc2ccccc12	27%	> 20 µM	41 µM	–	–
C[C@H](NC(=O)[C@H](CCCNC(=N)N)NC(=O)c1ccc(CN(CCc2ccc(F)cc2)Cc2ccncc2)cc1)c1cccc2ccccc12	26%	–	–	–	–
C[C@H](NC(=O)[C@H](CCCNC(=N)N)NC(=O)c1ccc(CN(Cc2ccccn2)C(=O)c2ccc(F)cc2)cc1)c1cccc2ccccc12	36%	> 20 µM	37 µM	–	–
C[C@H](NC(=O)[C@H](CCCNC(=N)N)NC(=O)c1ccc(CN(CCc2ccc(F)cc2)Cc2ccccn2)cc1)c1cccc2ccccc12	16%	> 4 µM	9.9 µM	–	–
C[C@@H](NC(=O)[C@H](CCCNC(=N)N)NC(=O)c1ccc(CN(CCc2ccccn2)C(=O)c2ccc(F)cc2)cc1)c1cccc2ccccc12	6%	> 20 µM	41 µM	–	–
C[C@@H](NC(=O)[C@H](CCCNC(=N)N)NC(=O)c1ccc(CN(Cc2ccc(F)cc2)Cc2ccccn2)cc1)c1cccc2ccccc12	0%	> 20 µM	35 µM	–	–
C[C@@H](NC(=O)[C@H](CCCNC(=N)N)NC(=O)c1ccc(CN(CCc2cccnc2)C(=O)c2ccc(F)cc2)cc1)c1cccc2ccccc12	22%	–	–	–	–
C[C@@H](NC(=O)[C@H](CCCNC(=N)N)NC(=O)c1ccc(CN(Cc2ccc(F)cc2)Cc2cccnc2)cc1)c1cccc2ccccc12	6%	> 20 µM	37 µM	–	–
C[C@H](NC(=O)[C@H](CCCNC(=N)N)NC(=O)c1ccc(CN(CCc2ccccn2)C(=O)c2ccc(F)cc2)cc1)c1cccc2ccccc12	0%	> 20 µM	43 µM	–	–
C[C@@H](NC(=O)[C@H](CCCNC(=N)N)NC(=O)c1ccc(CNC(=O)c2ccc(C(F)(F)F)cc2)cc1)c1cccc2ccccc12	–	7.4 µM	66 µM	–	–
C[C@@H](NC(=O)[C@H](CCCNC(=N)N)NC(=O)c1ccc(CN(CCc2ccncc2)CCc2ccc(F)cc2)cc1)c1cccc2ccccc12	0%	–	–	–	–
C[C@@H](NC(=O)[C@H](CCCNC(=N)N)NC(=O)c1ccc(CN(CCc2ccc(F)cc2)Cc2cccnc2)cc1)c1cccc2ccccc12	79%	11 µM	47 µM	inactive	–
C[C@@H](NC(=O)[C@H](CCCNC(=N)N)NC(=O)c1ccc(CN(Cc2ccncc2)C(=O)c2ccc(F)cc2)cc1)c1cccc2ccccc12	6%	> 20 µM	45 µM	–	–
C[C@H](NC(=O)[C@H](CCCNC(=N)N)NC(=O)c1ccc(CN(Cc2cccnc2)C(=O)c2ccc(F)cc2)cc1)c1cccc2ccccc12	14%	> 20 µM	57 µM	–	–
C[C@H](NC(=O)[C@H](CCCNC(=N)N)NC(=O)c1ccc(CN(CCc2ccc(F)cc2)Cc2cccnc2)cc1)c1cccc2ccccc12	36%	–	–	–	–
C[C@@H](NC(=O)[C@H](CCCNC(=N)N)NC(=O)c1ccc(CN(CCc2cccnc2)Cc2ccc(F)cc2)cc1)c1cccc2ccccc12	24%	–	–	–	–
C[C@@H](NC(=O)[C@H](CCCNC(=N)N)NC(=O)c1ccc(CN(CCc2ccc(F)cc2)CCc2ccccn2)cc1)c1cccc2ccccc12	13%	> 20 µM	27 µM	–	–
